{"data": "Published values of several laboratories", "target": "Carbonic anhydrase 2 (CA2, Homo sapiens, UniProt P00918)", "observed": "enzyme activity", "action": "inhibitor"}
{"SMILES": "N#C[Se]Cc1cc(=O)oc2cc(O)ccc12", "test": "stopped-flow", "quantity": "Ki", "value": "> 100000 nM"}
{"SMILES": "NC(=S)N/N=C1/c2ccccc2[C@@H]2[C@H]1[C@@H](c1ccsc1)[C@H](C(=O)c1ccsc1)[C@H]2c1ccsc1 (racemic)", "test": "absorbance", "quantity": "IC50", "value": "523 nM"}
{"SMILES": "O=C(Nc1ccc2c(c1)C=CCP(=O)(O)O2)c1ccc2ccccc2c1", "test": "stopped-flow", "quantity": "Ki", "value": "> 10000 nM"}
{"SMILES": "Cc1cc(=O)oc2cc(OCCCC[Se]C#N)ccc12", "test": "stopped-flow", "quantity": "Ki", "value": "> 100000 nM"}
{"SMILES": "Cc1ccc(NC(=O)Nc2ccc3c(c2)C=CCP(=O)(O)O3)cc1", "test": "stopped-flow", "quantity": "Ki", "value": "> 10000 nM"}
{"SMILES": "CC(C)c1cc2c(c(O)c1O)[C@@]13CCCC(C)(C)[C@@H]1[C@H](OC3=O)[C@H]2O", "quantity": "Ki", "value": "4.99 nM"}
{"SMILES": "O=C(Nc1ccc2c(c1)C=CCP(=O)(O)O2)c1ccc(F)cc1", "test": "stopped-flow", "quantity": "Ki", "value": "> 10000 nM"}
{"SMILES": "CC(C)c1cc2c(c(O)c1O)[C@@]13CCCC(C)(C)[C@@H]1[C@@H](O)[C@@H]2OC3=O", "quantity": "IC50", "value": "5.78 nM"}
{"SMILES": "O=C(Nc1ccc2c(c1)C=CCP(=O)(O)O2)c1ccc(Br)cc1", "test": "stopped-flow", "quantity": "Ki", "value": "> 10000 nM"}
{"SMILES": "Cc1ccc([C@@H]2[C@@H](C(=O)c3cccs3)[C@H](c3ccco3)[C@H]3/C(=N\\NC(N)=S)c4ccccc4[C@H]32)cc1 (racemic)", "test": "absorbance", "quantity": "IC50", "value": "844 nM"}
{"SMILES": "CC(C)c1cc2c(c(O)c1O)[C@@]13CCCC(C)(C)[C@@H]1C[C@@H]2OC3=O", "quantity": "IC50", "value": "5.47 nM"}
{"SMILES": "NC(=S)N/N=C1/c2ccccc2[C@@H]2[C@H]1[C@@H](c1ccc(F)cc1)[C@H](C(=O)c1ccc(F)cc1)[C@H]2c1ccc(F)cc1 (racemic)", "test": "absorbance", "quantity": "IC50", "value": "605 nM"}
{"SMILES": "O=C(Nc1ccc(F)cc1)Nc1ccc2c(c1)C=CCP(=O)(O)O2", "test": "stopped-flow", "quantity": "Ki", "value": "> 10000 nM"}
{"SMILES": "CC(C)c1cc2c(c(O)c1O)[C@@]1(C(=O)O)CCCC(C)(C)[C@@H]1CC2", "quantity": "Ki", "value": "4.2 nM"}
{"SMILES": "NC(=S)N/N=C1/c2ccccc2[C@@H]2[C@H]1[C@@H](c1cccs1)[C@H](C(=O)c1cccs1)[C@H]2c1cccs1 (racemic)", "test": "absorbance", "quantity": "IC50", "value": "510 nM"}
